FN deposit inh = fibronectin deposition inhibition. AH1F fibroblasts, Alexa488-fibronectin deposition fluorescence, overnight. inhibition, % at 12.6 µM. 0.086% of 350,000 active. AID 743247;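 active = mean inhibition across replicates of 30% or more, regardless of how many single replicates reach that level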;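 note: positive control wells lacked labelled fibronectin entirely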
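material = AH1F fibroblast monolayer depositing Alexa488-labelled fibronectin into matrix | amount = 10000 AH1F cells/well | buffer or medium = DMEM plus 2% serum, read in PBS | incubation = 1 h cell adhesion before compound, then overnight fibronectin incubation | detection = fluorescence at 485 nm excitation, 525 nm emission | evaluation = percent inhibition as loss of matrix-bound fibronectin fluorescence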
Env fusion inh = HIV envelope-mediated fusion inhibition | HeLa-JRFL Env/CEM21 cell fusion, luciferase | inhibition, % at 12.3 µM | 1.1% of 360,000 active | AID 651610;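 active = mean replicate inhibition score of at least 50 and every replicate individually at or above 50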;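 note: 0% = plate neutral controls and 100% = maraviroc near 300 nM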
ERp5 block = blocks human ERp5 reductase activity on insulin | ERp5 insulin aggregation, absorbance 650 nm, 90 min | inhibition, % at 9.99 µM | AID 651711 | 0.05% of 350,000 active | Q15084;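 active = mean replicate inhibition above about 25%, with every replicate also reaching it, limit read from the data, passing the limit was not always enough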
Target sequence (Q15084 whole entry, looked up): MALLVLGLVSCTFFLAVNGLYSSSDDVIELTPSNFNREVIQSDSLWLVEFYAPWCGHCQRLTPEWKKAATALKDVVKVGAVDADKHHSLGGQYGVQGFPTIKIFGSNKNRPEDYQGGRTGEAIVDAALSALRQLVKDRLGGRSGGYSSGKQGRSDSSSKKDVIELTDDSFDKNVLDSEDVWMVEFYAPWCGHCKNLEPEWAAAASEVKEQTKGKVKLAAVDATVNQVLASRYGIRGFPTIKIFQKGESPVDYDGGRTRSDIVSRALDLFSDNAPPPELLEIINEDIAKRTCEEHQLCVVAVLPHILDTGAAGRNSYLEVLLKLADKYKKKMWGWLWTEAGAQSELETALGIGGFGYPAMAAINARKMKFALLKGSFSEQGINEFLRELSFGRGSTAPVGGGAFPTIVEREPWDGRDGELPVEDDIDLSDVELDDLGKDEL
GSIS activator = GLuc luminescence reporter in INS-1E cells, primary screen for activators of glucose-dependent secretion of insulin; INS-1E GLuc reporter insulin secretion, 2-3 h; activation, % at 16.6 µM; 0.61% of 370,000 active; AID 743287;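 active = lowest replicate activation of at least 40%, so every replicate reaches that level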;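 note: 0% = median of neutral control wells and 100% = median of IBMX positive control wells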
PDI inh = PDI (human) enzyme inhibition; P07237; PDI insulin aggregation turbidity, A650, 90 min; inhibition, % at 10 µM; 0.052% of 350,000 active;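 active = mean inhibition across replicates of 30% or more, whatever share of single replicates reach that level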
Starred values were filed as active, the others as inactive; / = no result given; ! = not active in a repeat; [ ] = dose if it differs, or a comment. A selection: hits, their analogues and other compounds. The true share with any hit is near 1.4%.

SMILES | FN deposit inh | Env fusion inh | ERp5 block | GSIS activator | PDI inh
O=C(C1CCCCC1)N1CCCC(c2nc3c(nnn3Cc3ccccc3)c(=O)[nH]2)C1 (stereo not given) | / | 79* | / | / | -1
CCCC#Cc1ccc2c(c1)O[C@H](CN(C)S(=O)(=O)c1cccc(OC)c1)[C@H](C)CN([C@H](C)CO)S2(=O)=O | -11 | 38[16.7 µM] | -3 | 4 | 5
OCc1nnc2c3ccccc3c(-c3ccccc3)nn12 | / | -30 | 1 | 41* | 4
COc1cc(C(=O)C(=O)c2ccc(OC)c(OC)c2)ccc1O | -2 | -35 | 13 | 45* | 3
CC1Cc2ccccc2N1C(=S)NC(=O)c1cccc(Br)c1 (stereo not given) | -2 | -9 | / | 51* | -5
CC(C)C#Cc1ccc2c(c1)O[C@@H](CN(C)C(=O)C1CCCCC1)[C@H](C)CN([C@H](C)CO)S2(=O)=O | / | 58*[16.7 µM] | / | -15 | /
FC(F)(F)c1cnc(N2CCCN(C(=S)Nc3ccccc3)CC2)c(Cl)c1 | -13 | 87* | -5 | 5 | 1
O=C(C[n+]1cc(-c2ccccc2)n2c1CCCCC2)c1ccc(Cl)cc1 | -9 | -33 | 0 | -4 | 4
COc1ccc(OC(F)(F)F)cc1CC1(C)C(=O)Nc2ccc(S(=O)(=O)NC3CCCCC3)cc21 (stereo not given) | -9 | 88* | 12 | -2 | 4
CC(C)C[C@@H](COCc1cccc(Cl)c1)N1CCN(C(=O)c2cccc(C(F)(F)F)c2)CCC1=O | 0 | 58* | -1 | -1 | /
O=C(C[C@H]1CC[C@H](NC(=O)c2cccc(F)c2)[C@@H](CO)O1)NCc1ccc(Oc2ccccc2)cc1 | / | 14[16.7 µM] | 1 | 9 | /
Cc1ccc(NC(=O)Nc2nnc(CSCCOc3ccc(Cl)cc3)s2)cc1 | -1 | 7 | 1 | / | -7
NNC(=O)C1C(O)CCC2CN3CCc4c([nH]c5ccccc45)C3CC21 (stereo not given) | 6 | -194 | -8 | 41* | -14
CCC(=O)N1CCc2cc(OC)c(OC)cc2C1COc1ccccc1OC (stereo not given) | 5 | 4 | 0 | 48* | 1
NCC[C@@H]1CC[C@@H](NC(=O)C2CC2)[C@@H](CO)O1 | 3 | / | 4 | 0 | /
O=C(Nc1ccccc1C(=O)N/N=C/c1ccccc1)c1ccco1 | -5 | 1 | 1 | 93* | -14
Cc1cc(C)c(S(=O)(=O)Nn2cnnc2)c(C)c1 | 33* | 10 | 0 | 22 | -1
COc1ncccc1C(=O)NC1CCCc2c1cnn2-c1ccc(C)c(C)c1 (stereo not given) | 31* | 12 | 4 | -23 | -2
CC(=O)Nc1sc2c(c1C(c1ccc(F)cc1)N1CCOCC1)CCCC2 (stereo not given) | 0 | 90* | / | / | 3
CCCC(=O)NC(=S)Nc1cccc(Cl)c1N1CCCCC1 | / | 26 | / | / | -4
CO[C@H]1CN(C)C(=O)c2ccc(NC(=O)Nc3ccc(C(F)(F)F)cc3)cc2OC[C@H](C)NC[C@H]1C | 6 | -3[16.7 µM] | 5 | -7 | /
Cc1cc(C(=O)Nc2cccc3c2O[C@@H](CN(C)Cc2ccc(Cl)c(Cl)c2)[C@@H](C)CN([C@H](C)CO)C3=O)n(C)n1 | 2 | 24[16.7 µM] | 1 | -17 | /
CC(C)CC#Cc1ccc2c(c1)O[C@H](CN(C)C(=O)C1CCOCC1)[C@H](C)CN([C@@H](C)CO)S2(=O)=O | / | -23[16.7 µM] | -1 | 7 | /
COc1cccc(-c2nnc(NC(=O)c3ccc(S(=O)(=O)N4CC(C)OC(C)C4)cc3)o2)c1 (stereo not given) | -3 | 55* | / | / | 6
O=C(C[C@H]1CC[C@H](NC(=O)Nc2ccc3c(c2)OCO3)[C@@H](CO)O1)NCc1ccc2c(c1)OCO2 | / | 6[16.7 µM] | -6 | 2 | /
SMILES | FN deposit inh | Env fusion inh | ERp5 block | GSIS activator | PDI inh
COc1ccccc1S(=O)(=O)N(C)C[C@H]1Oc2cc(C#CCC(C)C)ccc2S(=O)(=O)N([C@H](C)CO)C[C@@H]1C | / | 26[16.7 µM] | -3 | 12 | /
CC(=O)Nc1ccc(NC(=O)C(C)OC(=O)/C=C/c2cn(-c3ccccc3)nc2-c2cccnc2)cc1 (stereo not given) | 1 | -13 | / | 392* | 1
COc1ccc(/C=C2\C(=O)OCc3cc(OC)c(OC)cc32)cc1OC | 2 | 1 | / | 103* | -1
CNC(=O)C[C@@H]1CC[C@H]2[C@@H](COc3ccc(NC(=O)C(C)C)cc3C(=O)N2C)O1 | 2 | 8[16.7 µM] | / | 1 | /
CCCC(=O)Nc1ccc2c(c1)C(=O)N(C)[C@H]1CC[C@H](CC(=O)OC)O[C@H]1CO2 | -8 | 9[16.7 µM] | / | 14 | /
CC(=O)NS(=O)(=O)c1ccc(NC(=O)/C=C/c2cn(-c3ccccc3)nc2-c2ccccc2)cc1 | 2 | -1 | -1 | -11 | -1
COc1ccc(-c2cccc([C@H]3[C@@H]4C=CC[C@@H](C)[C@@H]4C(=O)N3Cc3ccccc3)c2)cc1 | -2 | 43 | 3 | -5 | 4
C[C@@H]1CN([C@@H](C)CO)C(=O)c2cc(NC(=O)CCC(F)(F)F)ccc2O[C@H]1CN(C)C(=O)NC1CCCCC1 | / | -2[16.7 µM] | 0 | 23 | /
COc1ccc(S(=O)(=O)N(C)C[C@@H]2Oc3cc(C4=CCCC4)ccc3S(=O)(=O)N([C@H](C)CO)C[C@H]2C)cc1 | 5 | 26[16.7 µM] | 3 | -29 | /
O=C(Nc1ccc(C(F)(F)F)cc1)N1C[C@@H]2N[C@H](C1)C2c1ccc(-c2ccccc2)cc1 (stereo not given in full) | -10 | / | 4 | 755*! | /
COc1ccccc1-c1nnc2sc(C3CCCCC3)nn12 | -4 | 13 | / | 52 | 0
Cc1ccc(NC(=O)c2c(C(F)(F)F)nn(C)c2SCc2cccc(C(F)(F)F)c2)cc1C | -9 | 87* | / | / | 5
COc1ccc(S(=O)(=O)Nc2ccc3c(c2)C(=O)N([C@H](C)CO)C[C@H](C)[C@H](CN(C)C(=O)Nc2ccccc2)OCCCC[C@H](C)O3)cc1 | 0 | 60*[16.7 µM] | 15 | -16 | /
CN1c2ccc(-c3cccc(F)c3)cc2[C@@H]2[C@@H](CCN2C(=O)C2CCCC2)[C@@H]1CO | -6 | / | / | -31 | /
CCc1ccc(/C=C2\SC(=S)N(CCCC(=O)NCCCN3CCOCC3)C2=O)cc1 | -3 | 52 | 0 | 41* | 1
CO[C@H]1CN(C)C(=O)c2ccc(NC(=O)C3CCCC3)cc2OC[C@H](C)N(CC2CC2)C[C@@H]1C | -4 | / | 3 | 1 | /
COc1ccc(-n2c3c(c(=O)[nH]c2=O)C(NS(=O)(=O)c2ccc(Cl)cc2)(C(F)(F)F)C(=O)N3)cc1 (stereo not given) | 7 | -1 | -1 | 55* | -3
COc1ccc(Cl)cc1NC(=O)NC(C)C | -9 | 7 | -2 | 9 | -8
C[C@@H]1CN([C@@H](C)CO)S(=O)(=O)c2ccc(C#Cc3ccccc3)cc2O[C@@H]1CN(C)C(=O)CN(C)C | 16 | 5[16.7 µM] | 1 | 39 | /
O=C(N/N=C/c1ccccc1C(=O)O)c1ccc(COc2cccc3cccnc23)cc1 | -12 | 10 | 3 | 3 | -3
Clc1ccc(CSc2nnc(-c3ccncc3)o2)cc1 | / | 63* | / | / | -5

Screening data (PubChem BioAssay)
